Screens from PubChem BioAssay.
Most compounds without a hit are left out; they make up all but 4.1% or so of the library.
MEKK2mut PB1 HTS – signal of MEK5 binding to mutant human MEKK2 PB1 domain | bead flow cytometry, Alexa488-MEK5 binding to MEKK2 mutant | percent response, % at 10 µM | actives 0.35% (n = 290,000) | AID 1530; in the data active = percent response above about 24%, passing the limit was not always enough
MEKK3 PB1 HTS – raises or lowers MEK5 binding to the human MEKK3 PB1 domain. bead-based flow cytometry, Alexa488-MEK5 binding to MEKK3; actives lie on both sides; 0 = blocked by unlabeled MEK5, 100 = vehicle. actives 1.4% (n = 290,000). binding response (% of control), % at 10 µM. Q99759;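 active = binding response more than 3 SD above or below the average of its plate-row segment, actives on both sides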;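 also: Alexa488 bead fluorescence after subtracting the streptavidin-only scavenger bead signal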
Target sequence (Q99759 whole entry, looked up, the tested form may be a part): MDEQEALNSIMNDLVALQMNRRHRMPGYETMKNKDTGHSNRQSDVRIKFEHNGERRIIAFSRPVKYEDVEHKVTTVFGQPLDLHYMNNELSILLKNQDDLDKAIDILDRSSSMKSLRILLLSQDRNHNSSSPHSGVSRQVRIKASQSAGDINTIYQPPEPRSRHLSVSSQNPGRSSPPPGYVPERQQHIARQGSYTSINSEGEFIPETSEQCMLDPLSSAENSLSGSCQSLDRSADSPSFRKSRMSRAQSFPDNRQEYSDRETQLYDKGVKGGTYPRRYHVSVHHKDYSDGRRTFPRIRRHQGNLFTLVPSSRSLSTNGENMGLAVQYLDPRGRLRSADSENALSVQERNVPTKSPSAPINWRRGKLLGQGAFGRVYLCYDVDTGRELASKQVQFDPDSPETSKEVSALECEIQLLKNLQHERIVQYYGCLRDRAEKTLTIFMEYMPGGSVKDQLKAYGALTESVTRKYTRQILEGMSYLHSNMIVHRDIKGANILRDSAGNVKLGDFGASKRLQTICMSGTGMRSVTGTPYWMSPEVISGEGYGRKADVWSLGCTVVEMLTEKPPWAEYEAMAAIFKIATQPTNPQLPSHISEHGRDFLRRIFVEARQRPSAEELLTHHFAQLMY
FID counter – displaces DNA intercalator in HCV helicase counter-screen | DNA fluorescent intercalator displacement, fluorescence | inhibition, % at 7.9 µM | actives 0.17% (n = 290,000) | AID 1845; in the data active = inhibition above about 37%;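 also: 0% = vehicle and 100% = reference compound; higher means more ethidium bromide displaced from hairpin DNA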
T cruzi inh – blocks replication of Trypanosoma cruzi; T. cruzi beta-gal in NIH3T3, luminescence, 90 h; inhibition, % (no concentration beside the values); actives 1.4% (n = 300,000);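 active = mean inhibition across valid replicates above about 55%, limit read from the data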;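 also: signal also drops with host cell toxicity which is not excluded here; 0% = plate median of DMSO wells and 100% = zero luminescence signal; higher percent means less beta-gal luminescence so fewer parasites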
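Assay system: NIH/3T3 fibroblasts plus reporter T. cruzi. Amount: NIH/3T3 cells, 5,000 per well. Buffer or medium: DMEM, 2% fetal bovine serum. Doses: compound pinned at 50 nL/well, DMSO. Schedule: ≥90 h infection period, 3 h prior cell attachment. Signal: luminescent β-galactosidase signal after 60 min lysis. Read-out: parasite load inhibition, %.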
NS3 helicase inh – blocks Hepatitis C virus NS3 helicase unwinding. NS3 helicase DNA unwinding, Cy5 molecular beacon fluorescence. inhibition, % at 10.9 µM. actives 0.56% (n = 290,000). AID 1800;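 active = inhibition above the mean of all tested compounds plus 3 SD, set per campaign, cut at about 35% in these data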;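 also: 0% = DMSO wells and 100% = thioflavine S control wells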
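System: Hepatitis C virus NS3 helicase domain fragment enzyme | Reagent: Annealed dual-labelled DNA beacon duplex, ATP-started | Compound dosing: 10.9 µM single point, 0.8% DMSO | Incubation: 1 h reaction at 25 °C, ATP-initiated | Technique: Cy5 fluorescence | Evaluation: Percent inhibition from t60/t0 fluorescence ratio | Benchmarks: Low DMSO, high thioflavine S at 110 µM | Replication: Singlicate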
MEKK2wt PB1 HTS – raises or lowers MEK5 binding to wildtype human MEKK2 PB1 domain; Q9Y2U5; bead flow cytometry, Alexa488-MEK5 binding to MEKK2 WT; actives lie on both sides; binding response (% of control), % at 10 µM; actives 1.1% (n = 290,000); in the data active = binding response below about 67% or above about 130%
MEKK2wt confirm – raises or lowers MEK5 binding to wildtype human MEKK2, retest | shares compounds with MEKK3 PB1 HTS | bead flow cytometry, Alexa488-MEK5 binding to MEKK2 WT; actives lie on both sides | binding response (% of control), % at 10 µM | actives 2.4% (n = 5,900); in the data active = binding response below about 16% or above about 210%; inactive = in between
MEKK2mut-MEK5 – signal of MEK5 binding to mutant human MEKK2, retest; AID 1893; actives 2% (n = 5,900); percent response, % at 10 µM; bead flow cytometry, Alexa488-MEK5 binding to MEKK2 mutant; shares compounds with MEKK3 PB1 HTS; in the data active = percent response mostly above about 71%, no sharp cut-off; inactive = mostly below about 38%;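 also: higher means compound restores mutant binding toward wildtype level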
MEKK3-MEK5 inh – MEKK3-MEK5 PB1 inhibition, single concentration confirmation; shares compounds with MEKK3 PB1 HTS; bead flow cytometry, Alexa488-MEK5 binding to MEKK3; stronger effect = lower value; binding response (% of control), % at 10 µM; actives 1.8% (n = 5,900); AID 1894;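 active = binding response below 72% of control, or above a set upper limit, though filed actives all read lower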;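 also: 100% = DMSO only wells and 0% = binding blocked by excess unlabeled MEK5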
Active calls of the source: *; · = no result shown; ! = not confirmed by another sample; [ ] = remark or other dose.

SMILES	MEKK2mut PB1 HTS	MEKK3 PB1 HTS	FID counter	T cruzi inh	NS3 helicase inh	MEKK2wt PB1 HTS	MEKK2wt confirm	MEKK2mut-MEK5	MEKK3-MEK5 inh
CC(=C/c1ccc(C(C)C)cc1)/C=N/NC(=O)Cn1nnnc1N	-9.0	95.0	-21.1	-7.3	3.8	91.0	·	·	·
Cc1cc(C)c2c(N)c(C(=O)c3ccc(Cl)cc3)sc2n1	-1.0	98.0	2.9	44.9	10.5	99.0	·	·	·
Cc1ccc(/C=C2/NC(=O)N(Cc3ccccc3)C2=O)o1	1.0	108.0	-16.5	-2.9	22.7	2.0*[inhibitor]	89.0	1.0	95.0
O=C(/C(=N\Nc1ccc(Br)cc1)Sc1nnnn1-c1ccccc1)c1ccccc1	-1.0	130.0*	-7.0	-11.3	2.9	104.0	107.0	-2.0	104.0
Cc1ccc(-c2nnc(SCC(=O)N(CC(C)C)c3c(N)n(Cc4ccccc4)c(=O)[nH]c3=O)n2N)cc1	5.0	103.0	-39.9	0.2	-0.7	108.0	·	·	·
O=C1C2CCCN2C(c2ccco2)N1c1ccc(F)cc1 (stereo unspecified)	2.0	98.0	0.2	0.9	8.0	100.0	·	·	·
COc1ccc(NC(=O)CSc2nc(N)c(NC(=O)c3ccccc3F)c(=O)[nH]2)cc1	-1.0	103.0	-7.4	-9.3	-15.1	100.0	·	·	·
CCn1c(CNc2cccc(C(F)(F)F)c2)n[nH]c1=S	-8.0	96.0	-2.4	3.7	8.2	95.0	·	·	·
COCCNS(=O)(=O)c1cc2[nH]c3c(c2cc1C)C(=O)CC(C)(C)C3	4.0	101.0	-11.6	3.2	-7.2	106.0	·	·	·
COC(=O)C1=C(C)N(Cc2ccccc2)C(=NCc2cccc(C(F)(F)F)c2)N[C@H]1c1cccc(F)c1	89.0*	108.0	30.6	45.2	-103.0	208.0*	221.0*	64.0	108.0
O=c1[nH]c2ccccc2c(O)c1-c1cc2ccccc2oc1=O	-3.0	92.0	-4.2	0.6	0.9	90.0	·	·	·
N#CCCSCc1ccc(C(=O)O)o1	4.0	103.0	0.8	-8.3	3.3	110.0	·	·	·
COc1ccc(Cn2cc3c(-c4ccc(F)cc4)nnc-3c3cc(OC)c(OC)cc32)cc1	57.0*	118.0	4.3	·	-83.5	188.0*	208.0*	81.0*	109.0
S=C(Nc1ccc(Br)cc1Cl)N1CCCC1	4.0	102.0	-9.5	-7.0	2.5	104.0	·	·	·
CCN(CC)CCOC(=O)c1cccc(OC)c1	-3.0	92.0	4.7	-8.1	-11.5	93.0	·	·	·
COc1cc2[nH]c(=O)n3nc(-c4ccccc4)nc3c2cc1OC	3.0	102.0	-2.9	20.7	4.7	99.0	·	·	·
COC(=O)C1=C(C)NC2=C(C(=O)CC(c3cccs3)C2)C1c1ccsc1 (stereo unspecified)	-2.0	101.0	-15.4	10.5	8.8	99.0	·	·	·
O=C1CCCC/C1=C\Nc1ccc(C(=O)O)c(O)c1	-18.0	84.0	-3.4	-10.5	10.2	90.0	·	·	·
Cc1ccc(NC(NC(=O)c2ccccc2[N+](=O)[O-])C(Cl)(Cl)Cl)cc1 (stereo unspecified)	0.0	133.0*	3.4	-17.3	5.0	109.0	98.0	3.0	99.0
O=C(C[n+]1ccccc1)N/N=C/c1cccc(Cl)c1Cl	-2.0	88.0	3.1	-6.7	-5.8	66.0*[inhibitor]	109.0	4.0	104.0
COc1cccc(C(=O)COC(=O)c2n[nH]c(=O)c3ccccc23)c1	-12.0	60.0*[inhibitor]	-0.4	-11.4	-4.5	71.0	101.0	4.0	104.0
CN1CCN(C(=O)CSc2ccc(Cl)cc2)CC1	-13.0	75.0*[inhibitor]	-7.5	36.7	-0.6	71.0	97.0	-5.0	99.0
O=C(COC(=O)CCNS(=O)(=O)c1ccc2c(c1)OCCO2)NC1CCCc2ccccc21 (stereo unspecified)	4.0	124.0*	-20.8	-0.1	-4.0	115.0	100.0	-2.0	100.0
CC(=O)NCc1ccc(S(=O)(=O)N/N=C/c2ccc(Br)cc2)cc1	0.0	139.0*	-1.4	-15.1	5.7	111.0	98.0	-3.0	101.0
Cc1cccc(NS(=O)(=O)c2ccc(C(=O)N3CC(C)OC(C)C3)cc2)c1C (stereo unspecified)	·	·	·	3.1	·	·	·	·	·
SMILES	MEKK2mut PB1 HTS	MEKK3 PB1 HTS	FID counter	T cruzi inh	NS3 helicase inh	MEKK2wt PB1 HTS	MEKK2wt confirm	MEKK2mut-MEK5	MEKK3-MEK5 inh
CCOC(=O)N/N=C/c1cn(CCCOc2ccccc2)c2ccccc12	-1.0	140.0*	-14.8	10.3	1.6	100.0	93.0	-4.0	99.0
CCC(C)NC(=O)CN(c1cc(Cl)ccc1OC)S(C)(=O)=O (stereo unspecified)	1.0	140.0*	-1.1	-7.5	-9.8	114.0	99.0	-6.0	99.0
CCn1c(=O)c(C(=O)CN(C)Cc2cccc(OC)c2OC)c(N)n(Cc2ccccc2)c1=O	2.0	101.0	20.6	19.5	-3.7	99.0	·	·	·
CC1CCCN(CCOCCOc2ccc(Br)cc2Cl)C1 (stereo unspecified)	7.0	150.0*	14.3	45.6	-14.7	112.0	111.0	11.0	98.0
CCCCCCCCCCn1ccc(=N)cc1	30.0	125.0	18.0	76.6*	-77.5	148.0*	126.0	21.0	108.0
CN1CCN(C(=O)c2ccc3c(c2)N(Cc2ccc(F)cc2)C(=O)c2ccccc2S3=O)CC1 (stereo unspecified)	2.0	99.0	2.1	-8.2	-19.3	99.0	·	·	·
Cc1ccc(OCC(=O)N/N=C/c2cn(Cc3ccccc3)c3ccccc23)cc1	0.0	143.0*	-9.0	11.9	4.5	102.0	94.0	-9.0	105.0
CNCC[C@H](Oc1cccc2ccccc12)c1cccs1	6.0	111.0	40.6*	8.7	-83.0	157.0*!	123.0	24.0	100.0
COc1ccc(/C=C2\SC(=O)N(CCC(=O)Nc3ccccc3)C2=O)cc1OC	-2.0	89.0	1.2	0.5	4.3	90.0	·	·	·
CCOC(=O)N1CCN(S(=O)(=O)c2ccc(C(=O)N(CCCN(C)C)c3nc4c(C)c(C)ccc4s3)cc2)CC1	·	·	·	49.1	·	·	·	·	·
CCc1ccc(NC(=S)NC(=O)CC(C)C)cc1	1.0	148.0*	-7.0	28.1	-9.3	110.0	104.0	11.0	108.0
CCOC(=O)NC1(NC(C)C)Oc2ccccc2O1	7.0	106.0	-4.7	-8.6	15.6	108.0	·	·	·
COc1ccc2[nH]c3c(=O)n(N)c(C)nc3c2c1	1.0	136.0*	0.2	0.5	0.9	107.0	104.0	2.0	105.0
